From ChEMBL document CHEMBL4364253, “Application of Dually Activated Michael Acceptor to the Rational Design of Reversible Covalent Inhibitor for Enterovirus 71 3C Protease” (J Med Chem, 2019)
Each block holds one molecule with its values, some of them ahead of it. Calls of active or inactive are those of the source.

Assays:
Enterovirus A71 [1] = test: Binding affinity to Enterovirus 71 3C protease assessed as enzyme-compound covalent adduct formation via Cys147 residue by measuring ratio of peak intensity of covalently modified to unmodified protein at 10 equivalent after 30 mins by HPLC-ESI/MS analysis
Procedure, shortened: (§1)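 Recombinant EV71 3C protease (40 µM) incubated with inhibitor at 30 °C in 50 mM Tris, 150 mM NaCl, 1 mM EDTA-2Na, pH 7.0. Free inhibitor and salts removed by three ultrafiltration washes with water (10 kDa cutoff). Analysis by HPLC-ESI-Orbitrap MS with 0.1% formic acid water/acetonitrile mobile phases. Spectra deconvoluted; modification given as adduct-to-unmodified protein peak intensity ratio (I_add/I_pro).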

Enterovirus A71 [2] = test: Antiviral activity against pseudotyped Enterovirus A71 infected in human muscular rhabdomyosarcoma cells treated prior to viral infection and measured after 24 hrs by luminescence method; assay type: functional, organism-based; conditions: Enterovirus A
Enterovirus A71 [3] = test: Irreversible covalent inhibition of Enterovirus 71 3C protease at 64 uM using NMA-IEALFQGPPK(DNP)FR as substrate and measured for 1 to 1.5 hrs by fluorescence method
Enterovirus A71 [4] = test: Binding affinity to Enterovirus 71 3C protease assessed as enzyme-compound covalent adduct formation via Cys147 residue by measuring ratio of peak intensity of covalently modified to unmodified protein at 20 equivalent after 1 hr by HPLC-ESI/MS analysis; procedure, shortened: as §1
RD [5] = test: Cytotoxicity against human RD cells at 100 uM after 24 hrs by WST-1 assay relative to control; assay type: cell-based
RD [6] = test: Cytotoxicity against human RD cells at 33 uM after 24 hrs by WST-1 assay; assay type: cell-based
Enterovirus A71 [7] = test: Reversible inhibition of Enterovirus 71 3C protease assessed as recovery of enzyme activity at 10 to 20 equivalent using peptide substrate pre-incubated for 1 hr followed by dialysis and subsequent substrate addition measured up to 72 hrs relative to control; design: scale not given: the % may be the effect or the level left
Enterovirus A71 [8] = test: Antiviral activity against pseudotyped FY Enterovirus A71 harboring luciferase reporter gene infected in HEK-293T cells in presence of ethanolamine by Bright-Glo Luciferase Assay; assay type: functional, organism-based
Enterovirus A71 [9] = test: Inhibition of Enterovirus 71 3C protease in presence of lysine
Enterovirus A71 [10] = test: Reversible inhibition of Enterovirus 71 3C protease assessed as recovery of enzyme activity at 10 to 20 equivalent using peptide substrate pre-incubated for 1 hr followed by dilution prior to substrate addition using ultra-filtered sample relative to control; design: scale not given: the % may be the effect or the level left
[11] = biological target: Chymotrypsinogen A (Bos taurus) (UniProt P00766); test: Inhibition of bovine pancreas alpha-chymotrypsin at 50 uM after 30 mins using N-Succinyl-L-phenylalanine- p-nitroanilide measured for 30 mins
Enterovirus A71 [12] = test: Binding affinity to Enterovirus 71 3C protease assessed as enzyme-compound covalent adduct formation via Cys147 residue by measuring ratio of peak intensity of covalently modified to unmodified protein at 10 to 20 equivalent after 1 hr by HPLC-ESI/MS analysis; procedure, shortened: as §1
Enterovirus A71 [13] = test: Inhibition of Enterovirus 71 3C protease in presence of glutathione
Enterovirus A71 [14] = test: Antiviral activity against pseudotyped FY Enterovirus A71 harboring luciferase reporter gene infected in HEK-293T cells in presence of lysine by Bright-Glo Luciferase Assay; assay type: functional, organism-based
Enterovirus A71 [15] = test: Inhibition of Enterovirus 71 3C protease in presence of ethanolamine
[16] = biological target: T1, Calpain-1 catalytic subunit (Homo sapiens) (UniProt P07384); test: Inhibition of human Calpain1 at 50 uM using Ac-LLY-AFC as substrate preincubated for 5 mins followed by substrate addition and measured after 10 mins by fluorescence method relative to control
T1 sequence (whole entry): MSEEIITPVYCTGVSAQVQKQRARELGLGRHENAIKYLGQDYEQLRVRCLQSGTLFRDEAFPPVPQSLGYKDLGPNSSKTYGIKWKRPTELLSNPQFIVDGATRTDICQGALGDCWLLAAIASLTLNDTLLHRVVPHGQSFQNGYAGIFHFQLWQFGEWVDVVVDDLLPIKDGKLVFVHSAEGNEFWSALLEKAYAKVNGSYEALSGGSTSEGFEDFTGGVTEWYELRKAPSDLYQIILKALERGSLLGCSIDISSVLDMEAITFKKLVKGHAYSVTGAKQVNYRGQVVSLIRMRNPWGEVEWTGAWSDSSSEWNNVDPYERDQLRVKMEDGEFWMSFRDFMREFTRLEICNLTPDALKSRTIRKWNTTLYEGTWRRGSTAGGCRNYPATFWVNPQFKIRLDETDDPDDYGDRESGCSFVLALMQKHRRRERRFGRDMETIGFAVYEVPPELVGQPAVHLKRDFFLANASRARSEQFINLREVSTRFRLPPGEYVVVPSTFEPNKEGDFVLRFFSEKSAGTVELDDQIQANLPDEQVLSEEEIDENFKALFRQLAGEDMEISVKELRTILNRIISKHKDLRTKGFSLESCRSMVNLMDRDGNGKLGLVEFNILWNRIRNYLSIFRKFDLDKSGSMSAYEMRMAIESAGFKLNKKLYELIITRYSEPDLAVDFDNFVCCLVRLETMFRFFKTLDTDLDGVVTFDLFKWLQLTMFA

[17] = Reversible inhibition of Enterovirus 71 3C protease assessed as overall inhibition constant using NMA-IEALFQGPPK(DNP)FR as substrate pre-incubated for 30 mins followed by substrate addition and measured over 30 mins by fluorescence method; design: species or system Enterovirus A71
[18] = biological target: T2, Cathepsin K (Homo sapiens) (UniProt P43235); test: Inhibition of human Cathepsin K at 50 uM using Ac-LR-AFC as substrate preincubated for 10 to 15 mins followed by substrate addition and measured for 30 to 60 mins by fluorescence method relative to control
T2 sequence (whole entry): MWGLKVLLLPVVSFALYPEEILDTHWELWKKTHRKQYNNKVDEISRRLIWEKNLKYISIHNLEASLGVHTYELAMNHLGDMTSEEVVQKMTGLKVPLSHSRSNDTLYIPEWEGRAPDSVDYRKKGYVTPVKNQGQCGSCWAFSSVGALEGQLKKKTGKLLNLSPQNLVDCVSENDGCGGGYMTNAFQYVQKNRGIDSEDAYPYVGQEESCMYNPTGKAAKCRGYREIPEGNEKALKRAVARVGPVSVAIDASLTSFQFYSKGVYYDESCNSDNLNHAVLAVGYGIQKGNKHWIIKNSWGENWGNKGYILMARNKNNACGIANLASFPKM

Enterovirus A71 [19] = test: Antiviral activity against pseudotyped FY Enterovirus A71 harboring luciferase reporter gene infected in HEK-293T cells in presence of glutathione by Bright-Glo Luciferase Assay; assay type: functional, organism-based
Enterovirus A71 [20] = test: Inhibition of Enterovirus 71 3C protease assessed as induction of rapid equilibrium for enzyme-inhibitor complex formation up to 1.5 uM using NMA-IEALFQGPPK(DNP)FR as substrate by fluorescence method
Enterovirus A71 [21] = test: Binding affinity to Enterovirus 71 3C protease assessed as enzyme-compound covalent adduct formation via Cys147 residue after 1 hr by HPLC-ESI/MS analysis
Enterovirus A71 [22] = test: Antiviral activity against Enterovirus A71 EV71/Shenzhen/120F1/09 infected in human muscular rhabdomyosarcoma cells assessed as reduction in virus-induced cell death incubated for 3 days by CCK-8 assay; assay type: functional, organism-based; conditions: Enterovirus A, EV71/Shenzhen/120F1/09, 72 h
[23] = Inhibition of Enterovirus 71 E2004104-TW-CDC protease 3C (1549 to 1731 residues) expressed in Escherichia coli BL21(DE3) cells using Dacyl-KRTATVQGPSLDFE-Edans as substrate by fluorescence method; design: species or system Enterovirus A71
Enterovirus A71 [24] = test: Slow-binding inhibition of Enterovirus 71 3C protease up to 3 uM using NMA-IEALFQGPPK(DNP)FR as substrate by fluorescence method

SMILES: Cc1cc(C(=O)N[C@@H](Cc2ccc(F)cc2)C(=O)N[C@H](/C=C/C#N)C[C@@H]2CCCNC2=O)no1
Ratio (Enterovirus A71 [1]): > 100
EC50 (Enterovirus A71 [2]): 37000 nM
inhibition (Enterovirus A71 [3]): Active
Ratio (Enterovirus A71 [4]): > 100

SMILES: Cc1cc(C(=O)N[C@@H](Cc2ccc(F)cc2)C(=O)N[C@H](/C=C(\C#N)c2ccc(C(F)(F)F)cc2)C[C@@H]2CCCNC2=O)no1
EC50 (Enterovirus A71 [2]): 1400 nM
Activity (RD [5]): 100%
Activity (RD [6]): Toxic

SMILES: Cc1cc(C(=O)N[C@@H](Cc2ccc(F)cc2)C(=O)N[C@H](/C=C(\C#N)C(=O)N(C)C(=O)OC(C)(C)C)C[C@@H]2CCCNC2=O)no1
Activity (Enterovirus A71 [7]): 30%
Activity (Enterovirus A71 [8]): Active
inhibition (Enterovirus A71 [9]): Active
Activity (Enterovirus A71 [10]): Active
inhibition [11]: inactive
Ratio (Enterovirus A71 [12]): 1.5
inhibition (Enterovirus A71 [13]): inactive
Activity (Enterovirus A71 [14]): Active
EC50 (Enterovirus A71 [2]): 51 nM
inhibition (Enterovirus A71 [15]): Active
inhibition [16]: < 50%
Ki [17]: 9.3 nM
inhibition [18]: < 50%
Activity (Enterovirus A71 [19]): Active

Activity (Enterovirus A71 [10]): 65 to 85%
EC50 (Enterovirus A71 [2]): 30 nM
inhibition (Enterovirus A71 [20]): Active
Activity (Enterovirus A71 [21]): inactive
SMILES: Cc1cc(C(=O)N[C@@H](Cc2ccc(F)cc2)C(=O)N[C@H](/C=C(\C#N)C(=O)OC(C)(C)C)C[C@@H]2CCCNC2=O)no1
Ki [17]: 6.7 nM

IC50 [23]: 1600 nM
SMILES: CCOC(=O)/C=C/[C@H](C[C@@H]1CCNC1=O)NC(=O)[C@@H](CC(=O)[C@@H](NC(=O)c1cc(C)on1)C(C)C)Cc1ccc(F)cc1 [RUPINTRIVIR]
EC50 (Enterovirus A71 [22]): 41 nM

SMILES: COC(=O)/C(C#N)=C/[C@H](C[C@@H]1CCCNC1=O)NC(=O)[C@H](Cc1ccc(F)cc1)NC(=O)c1cc(C)on1
Activity (Enterovirus A71 [7]): 50%
Activity (Enterovirus A71 [8]): Active
inhibition (Enterovirus A71 [9]): Active
Activity (Enterovirus A71 [10]): 65 to 85%
inhibition [11]: inactive
inhibition (Enterovirus A71 [13]): inactive
Activity (Enterovirus A71 [14]): Active
EC50 (Enterovirus A71 [2]): 53 nM
inhibition (Enterovirus A71 [15]): Active
inhibition [16]: < 50%
Ki [17]: 9.4 nM
Activity (Enterovirus A71 [21]): inactive
inhibition [18]: < 50%
Activity (Enterovirus A71 [19]): Active

inhibition (Enterovirus A71 [24]): Active
EC50 (Enterovirus A71 [2]): 67 nM
SMILES: CCN(C(=O)OC(C)(C)C)C(=O)/C(C#N)=C/[C@H](C[C@@H]1CCCNC1=O)NC(=O)[C@H](Cc1ccc(F)cc1)NC(=O)c1cc(C)on1
Ki [17]: 24 nM
